# From article PMC7003739 (Clinical Pharmacology in Drug Development, 2019)
# Marks after values point to notes of the source that are not given here.
# Assays:
# [1] = humans; cited from earlier work
# Urinary PK = assay type: in vivo, human; conditions: for Ae6, arithmetic mean (SD) / Ae12, arithmetic mean (SD) / Ae24%, arithmetic mean (SD) / CLR, arithmetic mean (SD) / CLR, geometric mean (%CV) / CLR, median: Cohort A
# [2] = Plasma PK after single oral doses; assay type: in vivo, human; conditions: for AUCinf, arithmetic mean (SD) / AUCinf, geometric mean (%CV) / Cmax, arithmetic mean (SD) / Cmax, geometric mean (%CV) / tmax, median (range) / t½, arithmetic mean (SD): n=6; for tmax, J‐W difference of median: Japanese‐Western
# In short: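 Healthy Japanese and Western volunteers took single oral doses of 1, 5 and 30 mg or placebo with 240 mL water on days 1, 4 and 7, with a 2-day washout. Heparinized blood was taken predose and at 0.25–48 h, centrifuged within 30 min at 4°C, and the plasma frozen at –20°C. Assay was LC-MS/MS (0.100–350 ng/mL), with values below the quantification limit set to zero. Japanese/Western geometric mean ratios came from log-scale ANOVA.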
# Safety and tolerability = assay type: in vivo, human
# In short: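 Healthy Japanese volunteers (Cohort B) were randomised 3:1 to a single oral 15 mg test compound dose or matching placebo on day 1, then 15 mg BID for 5 days (single dose on the last day) or placebo. Adverse events (intensity and treatment relatedness), clinical observations and vital signs were monitored throughout. ECG was done at specified post-dose times. Physical examination was on day 0 and 72 h after the final dose.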
# [3] = Plasma PK after single and multiple doses; assay type: in vivo, human; conditions: Japanese, Cohort B; for AUCτ, arithmetic mean (SD) / AUCτ, geometric mean (%CV): τ 12 hours
# [4] = 15 mg BID over 14 days, healthy volunteers; cited from earlier work
# [5] = Japanese, Cohort B, single 15 mg dose
# [6] = Japanese, single oral 1 mg, n=6
# [7] = Japanese, single oral 5 mg, n=5
# [8] = Japanese, single oral 5 mg, n=6
# [9] = Japanese, single oral 30 mg, n=6
# [10] = Western, single oral 30 mg, n=6
# [11] = Japanese, single oral 1 mg, Cohort A
# [12] = Japanese, single oral 5 mg, Cohort A
# [13] = Japanese, single oral 30 mg, Cohort A
# [14] = Western, single oral 1 mg, Cohort A
# [15] = Western, single oral 5 mg, Cohort A
# [16] = Western, single oral 30 mg, Cohort A
# [17] = Cohort B Japanese, 15 mg BID, N=6
# [18] = day 8 multiple dose 15 mg BID for 5 days, n=6
smiles,measurement,setting,value
C[C@@H]1CCN(C(=O)CC#N)C[C@@H]1N(C)c1ncnc2[nH]ccc12 [tofacitinib],contribution of renal clearance to clearance,[1],approximately 30%
same,"CLR reduction after multiple‐dose vs single‐dose administration, average","Urinary PK; Japanese, Cohort B, 15 mg",24%
same,"CLR, geometric mean [SD]","Urinary PK; Japanese, Cohort B, multiple dose 15 mg BID",120 mL/min
same,"Ae24%, arithmetic mean (SD) percentage of unchanged tofacitinib excreted in urine 24 hours after dose",Urinary PK; [5],27.1%
same,"CLR, geometric mean [SD]",Urinary PK; [5],158 mL/min
same,Mean CLR decrease with increasing dose,"Urinary PK; Japanese, single doses 1 to 30 mg (162 to 148 mL/min)",8.6%
same,"Ae6, arithmetic mean (SD)",Urinary PK; [6],0.191 (0.0469) mg
same,"Ae12, arithmetic mean (SD)",Urinary PK; [6],0.215 (0.0527) mg
same,"Ae24%, arithmetic mean (SD)",Urinary PK; [6],22.0%
same,"CLR, arithmetic mean (SD)",Urinary PK; [6],166 (45.2) mL/min
same,"CLR, geometric mean (%CV)",Urinary PK; [6],162 (27) mL/min
same,"CLR, median",Urinary PK; [6],144 mL/min
same,"Ae24%, arithmetic mean (SD)","Urinary PK; Japanese, single oral 1 mg, n=6, listed as Tofacitinib",22.0 (5.34) %
same,"Ae12, arithmetic mean (SD)",Urinary PK; [7],0.995 ^c (0.367) mg
same,"Ae24%, arithmetic mean (SD)",Urinary PK; [7],20.4%
same,"CLR, geometric mean (%CV)",Urinary PK; [7],134 ^c (25) mL/min
same,"Ae24%, arithmetic mean (SD)","Urinary PK; Japanese, single oral 5 mg, n=5, listed as Tofacitinib",20.4 ^c (7.51) %
same,"Ae6, arithmetic mean (SD)",Urinary PK; [8],0.890 (0.327) mg
same,"CLR, arithmetic mean (SD)",Urinary PK; [8],137 (33.8) mL/min
same,"CLR, median",Urinary PK; [8],136 mL/min
same,"Ae6, arithmetic mean (SD)",Urinary PK; [9],5.59 (0.832) mg
same,"Ae12, arithmetic mean (SD)",Urinary PK; [9],6.46 (0.791) mg
same,"Ae24%, arithmetic mean (SD)",Urinary PK; [9],22.5%
same,"CLR, arithmetic mean (SD)",Urinary PK; [9],153 (41.8) mL/min
same,"CLR, geometric mean (%CV)",Urinary PK; [9],148 (27) mL/min
same,"CLR, median",Urinary PK; [9],149 mL/min
same,"Ae24%, arithmetic mean (SD)","Urinary PK; Japanese, single oral 30 mg, n=6, listed as Tofacitinib",22.5 (3.00) %
same,Mean CLR decrease with increasing dose,"Urinary PK; Western, single doses 1 to 30 mg (160 to 124 mL/min)",22.5%
same,"Ae24%, arithmetic mean (SD)","Urinary PK; Western, single oral 1 mg, n=5",21.2%
same,"CLR, geometric mean (%CV)","Urinary PK; Western, single oral 1 mg, n=5",160 ^c (11) mL/min
same,"Ae24%, arithmetic mean (SD)","Urinary PK; Western, single oral 1 mg, n=5, listed as Tofacitinib",21.2 ^c (0.865) %
same,"Ae6, arithmetic mean (SD)","Urinary PK; Western, single oral 1 mg, n=6",0.169 (0.0128) mg
same,"Ae12, arithmetic mean (SD)","Urinary PK; Western, single oral 1 mg, n=6",0.199 (0.0127) mg
same,"CLR, arithmetic mean (SD)","Urinary PK; Western, single oral 1 mg, n=6",161 (17.7) mL/min
same,"CLR, median","Urinary PK; Western, single oral 1 mg, n=6",158 mL/min
same,"Ae12, arithmetic mean (SD)","Urinary PK; Western, single oral 5 mg, n=5",0.919 ^c (0.265) mg
same,"Ae24%, arithmetic mean (SD)","Urinary PK; Western, single oral 5 mg, n=5",19.9%
same,"CLR, geometric mean (%CV)","Urinary PK; Western, single oral 5 mg, n=5",136 ^c (29) mL/min
same,"Ae24%, arithmetic mean (SD)","Urinary PK; Western, single oral 5 mg, n=5, listed as Tofacitinib",19.9 ^c (5.15) %
same,"Ae6, arithmetic mean (SD)","Urinary PK; Western, single oral 5 mg, n=6",0.744 (0.224) mg
same,"CLR, arithmetic mean (SD)","Urinary PK; Western, single oral 5 mg, n=6",141 (40.6) mL/min
same,"CLR, median","Urinary PK; Western, single oral 5 mg, n=6",148 mL/min
same,"Ae6, arithmetic mean (SD)",Urinary PK; [10],4.15 (1.11) mg
same,"Ae12, arithmetic mean (SD)",Urinary PK; [10],5.63 (1.28) mg
same,"Ae24%, arithmetic mean (SD)",Urinary PK; [10],19.8%
same,"CLR, arithmetic mean (SD)",Urinary PK; [10],127 (30.1) mL/min
same,"CLR, geometric mean (%CV)",Urinary PK; [10],124 (24) mL/min
same,"CLR, median",Urinary PK; [10],127 mL/min
same,"Ae24%, arithmetic mean (SD)","Urinary PK; Western, single oral 30 mg, n=6, listed as Tofacitinib",19.8 (4.11) %
same,percentage of unchanged tofacitinib excreted in urine,"Urinary PK; over 24 hours after single‐dose administration, across doses and ethnicities",approximately 20%
same,"differences in systemic exposure (Cmax, AUCinf) between Japanese and Western volunteers","[2]; 1, 5, 30 mg single doses, analysis of variance",No significant differences
same,"AUCinf, arithmetic mean (SD)",[2]; [11],22.8 (6.37) ng ⋅ h/mL
same,"AUCinf, geometric mean (%CV)",[2]; [11],22.0 (28) ng ⋅ h/mL
same,"Cmax, arithmetic mean (SD)",[2]; [11],7.38 (1.05) ng/mL
same,"Cmax, geometric mean (%CV)",[2]; [11],7.32 (14) ng/mL
same,"tmax, median (range)",[2]; [11],0.75 (0.50‐2.00) h
same,"t½, arithmetic mean (SD)",[2]; [11],1.96 (0.240) h
same,"AUCinf, arithmetic mean (SD)",[2]; [12],114 (25.5) ng ⋅ h/mL
same,"AUCinf, geometric mean (%CV)",[2]; [12],111 (22) ng ⋅ h/mL
same,"Cmax, arithmetic mean (SD)",[2]; [12],43.1 (15.0) ng/mL
same,"Cmax, geometric mean (%CV)",[2]; [12],41.3 (35) ng/mL
same,"tmax, median (range)",[2]; [12],0.50 (0.50‐1.00) h
same,"t½, arithmetic mean (SD)",[2]; [12],2.49 (0.570) h
same,"AUCinf, arithmetic mean (SD)",[2]; [13],775 (203) ng ⋅ h/mL
same,"AUCinf, geometric mean (%CV)",[2]; [13],754 (26) ng ⋅ h/mL
same,"Cmax, arithmetic mean (SD)",[2]; [13],324 (82.7) ng/mL
same,"Cmax, geometric mean (%CV)",[2]; [13],315 (25) ng/mL
same,"tmax, median (range)",[2]; [13],0.50 (0.50‐1.00) h
same,"t½, arithmetic mean (SD)",[2]; [13],3.14 (0.497) h
same,"tmax, J‐W difference of median","[2]; single oral 1 mg, Cohort A",0.00 h
same,"tmax, J‐W difference of median","[2]; single oral 5 mg, Cohort A",0.00 h
same,"tmax, J‐W difference of median","[2]; single oral 30 mg, Cohort A",0.00 h
same,"AUCinf, arithmetic mean (SD)",[2]; [14],22.9 (2.52) ng ⋅ h/mL
same,"AUCinf, geometric mean (%CV)",[2]; [14],22.8 (11) ng ⋅ h/mL
same,"Cmax, arithmetic mean (SD)",[2]; [14],7.53 (1.69) ng/mL
same,"Cmax, geometric mean (%CV)",[2]; [14],7.36 (22) ng/mL
same,"tmax, median (range)",[2]; [14],0.75 (0.50‐1.00) h
same,"t½, arithmetic mean (SD)",[2]; [14],2.14 (0.210) h
same,"AUCinf, arithmetic mean (SD)",[2]; [15],120 (16.8) ng ⋅ h/mL
same,"AUCinf, geometric mean (%CV)",[2]; [15],119 (14) ng ⋅ h/mL
same,"Cmax, arithmetic mean (SD)",[2]; [15],36.0 (9.78) ng/mL
same,"Cmax, geometric mean (%CV)",[2]; [15],34.9 (27) ng/mL
same,"tmax, median (range)",[2]; [15],0.50 (0.50‐2.00) h
same,"t½, arithmetic mean (SD)",[2]; [15],2.85 (0.691) h
same,"AUCinf, arithmetic mean (SD)",[2]; [16],797 (131) ng ⋅ h/mL
same,"AUCinf, geometric mean (%CV)",[2]; [16],788 (16) ng ⋅ h/mL
same,"Cmax, arithmetic mean (SD)",[2]; [16],269 (47.9) ng/mL
same,"Cmax, geometric mean (%CV)",[2]; [16],265 (18) ng/mL
same,"tmax, median (range)",[2]; [16],0.50 (0.50‐1.00) h
same,"t½, arithmetic mean (SD)",[2]; [16],3.50 (0.349) h
same,geometric mean Cmax in Japanese higher than in Western volunteers,"[2]; single 5 and 30 mg doses, Cohort A",approximately 19%
same,increase of systemic exposure with dose,"[2]; single oral doses 1, 5, 30 mg",approximately dose‐proportional
same,"Constipation, n (all causality)",Safety and tolerability; [17],1
same,"Hunger, n (all causality)",Safety and tolerability; [17],2
same,"Skin irritation, n (all causality)",Safety and tolerability; [17],1
same,"adverse events of moderate intensity: skin irritation, events","Safety and tolerability; Cohort B, single dose 15 mg, not considered related to study treatment",1
same,renal function (individual creatinine levels) following repeat administration,"Safety and tolerability; Japanese, Cohort B, 15 mg BID",renal function remained unaffected
same,changes in vital signs or ECG measurements,Safety and tolerability; whole study,no clinically significant changes
same,clinically significant laboratory abnormalities,Safety and tolerability; whole study,no volunteers had clinically significant laboratory abnormalities
same,serious adverse events or deaths,"Safety and tolerability; whole study, Cohorts A and B",No serious adverse events or deaths were reported
same,drug accumulation upon repeat dosing,[3]; 15 mg BID,negligible drug accumulation
same,time to steady state plasma concentration,[3]; 15 mg BID for 5 days,≤ 24 h
same,"AUCinf, arithmetic mean (SD)","[3]; day 1 single dose 15 mg, n=6",417 (133) ng ⋅ h/mL
same,"AUCinf, geometric mean (%CV)","[3]; day 1 single dose 15 mg, n=6",399 (32) ng ⋅ h/mL
same,"Cmax, arithmetic mean (SD)","[3]; day 1 single dose 15 mg, n=6",149 (50.6) ng/mL
same,"Cmax, geometric mean (%CV)","[3]; day 1 single dose 15 mg, n=6",141 (34) ng/mL
same,"tmax, median (range)","[3]; day 1 single dose 15 mg, n=6",0.75 (0.50‐1.00) h
same,"t½, arithmetic mean (SD)","[3]; day 1 single dose 15 mg, n=6",3.14 (0.672) h
same,"AUCτ, arithmetic mean (SD)","[3]; day 1 single dose 15 mg, n=6",403 (128) ng ⋅ h/mL
same,"AUCτ, geometric mean (%CV)","[3]; day 1 single dose 15 mg, n=6",387 (32) ng ⋅ h/mL
same,"Cmax, arithmetic mean (SD)",[3]; [18],143 (45.9) ng/mL
same,"Cmax, geometric mean (%CV)",[3]; [18],136 (32) ng/mL
same,"tmax, median (range)",[3]; [18],0.75 (0.50‐1.00) h
same,"t½, arithmetic mean (SD)",[3]; [18],3.28 (0.544) h
same,"AUCτ, arithmetic mean (SD)",[3]; [18],457 (116) ng ⋅ h/mL
same,"AUCτ, geometric mean (%CV)",[3]; [18],445 (25) ng ⋅ h/mL
same,effect on glomerular filtration rate,[4],did not alter the glomerular filtration rate
